core dimer inh = blocks dimerization of HCV core protein | TR-FRET GST/Flag-core106 dimerization, 1536-well | hit rate 0.33% among 300,000 | inhibition, % at 5 µM;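 active = inhibition above the mean of all tested compounds plus 3 SD, set per screening campaign, cut at about 45% in these data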
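Assay system: tagged HCV core106 pair (GST and Flag); medium: KF-containing HEPES buffer, pH 7.45, DTT, CHAPS, BSA; also added: Eu donor and XL665 acceptor anti-tag antibodies; dosing: 5 µM single dose; timing: compound-protein-antibody incubation 4 h at 22.5 °C; signal: TR-FRET 671 and 617 nm emission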
NadD block = blocks S. aureus nicotinate mononucleotide adenylyltransferase. purified NadD enzyme, colorimetric absorbance read-out. inhibition, % at 20 µM. hit rate 0.78% among 360,000. AID 602399; in the data active = inhibition above about 26%
ABHD5 PLIN5 PPI = inhibitors of human ABHD5-perilipin-5 interaction; Q00G26+Q8WTS1; hit rate 0.78% among 360,000; inhibition, % at 4 µM; Split G. princeps luciferase complementation, luminescence, 4 h;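 active = inhibition above the mean inhibition across every tested compound plus 3 SD, cut at about 22% in these data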;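 also: 0% = DMSO only wells and the 100% control is not disclosed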
Target sequence (Q00G26 whole entry, looked up): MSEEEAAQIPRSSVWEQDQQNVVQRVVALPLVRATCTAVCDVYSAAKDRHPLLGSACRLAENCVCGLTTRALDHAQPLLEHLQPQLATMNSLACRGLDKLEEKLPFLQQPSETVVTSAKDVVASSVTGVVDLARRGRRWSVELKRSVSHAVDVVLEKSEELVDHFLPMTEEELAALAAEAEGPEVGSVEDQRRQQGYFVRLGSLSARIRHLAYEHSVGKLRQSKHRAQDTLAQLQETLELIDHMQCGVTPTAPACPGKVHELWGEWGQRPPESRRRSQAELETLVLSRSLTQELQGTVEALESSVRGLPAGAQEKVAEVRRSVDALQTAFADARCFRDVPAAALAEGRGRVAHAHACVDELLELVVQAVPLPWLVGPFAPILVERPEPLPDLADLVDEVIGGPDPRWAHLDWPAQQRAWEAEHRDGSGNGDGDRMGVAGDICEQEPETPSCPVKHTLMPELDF
Target sequence (Q8WTS1 whole entry, looked up): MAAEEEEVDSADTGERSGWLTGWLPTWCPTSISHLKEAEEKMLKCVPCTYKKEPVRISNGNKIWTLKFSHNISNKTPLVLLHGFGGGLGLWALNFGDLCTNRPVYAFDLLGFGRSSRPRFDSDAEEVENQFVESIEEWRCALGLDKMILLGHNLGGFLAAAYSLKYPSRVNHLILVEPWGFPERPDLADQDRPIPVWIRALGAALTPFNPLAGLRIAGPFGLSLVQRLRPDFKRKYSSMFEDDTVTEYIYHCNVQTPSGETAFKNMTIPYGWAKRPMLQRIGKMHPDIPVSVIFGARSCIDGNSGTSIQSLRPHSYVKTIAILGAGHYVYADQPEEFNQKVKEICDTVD
rCAG RNA binder = molecules binding r(CAG) RNA repeats; r(CAG) RNA repeat, TO-PRO-1 dye displacement fluorescence; inhibition, % at 3 µM; hit rate 1.3% among 370,000;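 active = inhibition above the plate cutoff, the mean of all test compounds on that plate plus 3 SD, cut at about 35% in these data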;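 also: 0% = DMSO alone and 100% = 100 µM mitoxantrone as full dye displacement; higher means more dye released from RNA so lower well fluorescence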
rCAG bind conf = r(CAG) RNA repeat binding, confirmation | AID 652065 | inhibition, % at 3 µM | TO-PRO-1 dye displacement fluorescence | hit rate 70% among 4,300 | shares compounds with rCAG RNA binder;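 active = inhibition above a per-plate cutoff, the mean inhibition of sample wells plus 3 SD, cut at about 35% in these data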;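 also: loss of TO-PRO-1 fluorescence as compound displaces dye from 1x1 AA loop RNA; 0% = DMSO only wells and 100% = 100 µM mitoxantrone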
DNA CAG counter = DNA CAG dye complex inhibition counter-screen; shares compounds with rCAG RNA binder; d(CAG) DNA oligo TO-PRO-1 dye displacement, fluorescence; inhibition, % at 3 µM; hit rate 94% among 4,300; AID 652068;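 active = inhibition above its plate's cutoff, the mean test-well inhibition plus 3 SD, cut at about 4.8% in these data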;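 also: 0% = DNA dye mix with DMSO and 100% = 100 µM mitoxantrone; hits displace the dye from DNA and so lower well fluorescence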
DNA CAG DR = DNA CAG dye complex inhibition, dose response counter-screen | DNA CAG/GTC duplex TO-PRO-1 dye displacement fluorescence | hit rate 20% among 250 | shares compounds with rCAG RNA binder | AID 686960 | IC50, µM; in the data active = IC50 below about 10 µM
The depositor's hits bear a star; i = inactive; x = no result given. Rows were chosen to be rich in hits. Some 2.6% of all compounds tested hit in one or more screens of this group.

SMILES | core dimer inh | NadD block | ABHD5 PLIN5 PPI | rCAG RNA binder | rCAG bind conf | DNA CAG counter | others
Cc1ccc(NC(=S)NNC(=O)c2ccc(N3CCOCC3)c([N+](=O)[O-])c2)cc1Cl | 5 | 13 | -10 | 80* | 84* | 46*
CCCc1nn2c(=O)c(C(c3cccc(Cl)c3)c3c(O)nc4sc(CCC)nn4c3=O)c(O)nc2s1 | 45 | 11 | 4 | 39* | 51* | 16*
O=S1(=O)c2ccc(Br)cc2OC[C@H](Cc2ccccc2)N1Cc1cn(CCC2OCCCO2)nn1 | x | x | x | -1 | x | x
Cc1ccc(S(=O)(=O)N2[C@@H](c3ccc(F)cc3)C(C(=O)O)=C[C@H]2CC2CCCC2)cc1 | x | 2 | -8 | 51* | 57* | 17*
CCOC(=O)c1cc(CC)sc1NC(=O)c1cc(OCC)c(OCC)c(OCC)c1 | 5 | -6 | 2 | -1 | x | x
Cc1cccc(C)c1C(O)c1ncc(-c2ccccc2C(F)(F)F)[nH]1 (configuration not stated) | x | -2 | 0 | 1 | x | x
COc1ccc(C=NNc2ccc(S(=O)(=O)Nc3ccccc3C(=O)O)cc2[N+](=O)[O-])c(OC)c1 | x | 20 | 2 | x | x | x
CCOC(=O)C1CSCCS(=O)(=O)N1Cc1ccccc1C (configuration not stated) | x | x | x | -1 | x | x
CC(C)(C)S(=O)(=O)N1Cc2ccc(CO)cc2[C@@H]1CCO | x | -2 | 0 | 4 | x | x
CCN(CC)C(=O)c1ncn2c1C(=O)N(C)CC2 | x | -2 | 4 | 1 | x | x
Cc1cc(NS(=O)(=O)c2ccc(NC(=O)CSc3nnc(SCc4ccc(Cl)cc4)s3)cc2)nc(C)n1 | x | x | x | 59* | 58* | 20*
Cc1noc(NS(=O)(=O)c2ccc(NC(=O)CSc3nc4ccccc4s3)cc2)c1C | -1 | 3 | -5 | 70* | 61* | 25*
COc1ccc(S(=O)(=O)N2CCC[C@H]2C(=O)N2CCC[C@H]2C(=O)NCc2ccccn2)cc1C | x | 2 | 10 | 0 | x | x
CCCCCCCCN1C(=O)[C@@H](CC(=O)NCC2CCCCC2)C[C@@]2(C(=O)OC)C1=C[C@H](C(C)C)O[C@@H]2C1CC1 | x | x | x | 17 | x | x
O=C(NC1CC1)C1CCN(S(=O)(=O)c2cc(Cl)ccc2Cl)CC1 | 1 | -1 | 0 | -1 | x | x
O=C(CSc1nnc(-c2cccnc2)n1-c1ccc(Cl)cc1)Nc1ccc(S(=O)(=O)Nc2nccs2)cc1 | x | x | x | 59* | 63* | 22*
COc1ccc(C2=NN(c3ccc(C(=O)O)cc3)C(c3ccc(OC)c(OC)c3)C2)cc1 (configuration not stated) | 14 | 8 | -3 | 39* | 49* | 14*
COc1cc(/C=C/C(=O)O)cc(S(=O)(=O)Nc2ccc3cn[nH]c3c2)c1OC | x | 5 | 1 | 3 | x | x
CC(=O)CC[C@@H]1CC[C@]2(CCCN(C(=O)C3CCCC3)C2)O1 | x | x | x | -1 | x | x
O=S(=O)(Nc1ccc(S(=O)(=O)Nc2cccc3ccccc23)cc1)c1ccccc1 | -4 | 1 | -16 | 35* | 24 | 5.5*
COc1ccc(S(=O)(=O)Nc2cc(SCC(=O)O)c(O)c3ccccc23)cc1 | -16 | 4 | -8 | 38* | 48* | 18*
O=C(Nc1nc2ncccn2c1-c1ccc(F)c(F)c1)c1ccccc1 | x | x | x | 2 | x | x
COc1ccccc1N(Cc1ccccc1)S(=O)(=O)c1cc(C(=O)O)ccc1Cl | -3 | 0 | -1 | 65* | 47* | 13*
Cc1[nH]c(=O)nc(SCc2ccc(Cl)c(Cl)c2)c1C#N | -2 | 3 | -4 | 38* | 30 | 7.2*
Oc1ccc(C=NNC(=S)Nc2ccccc2)nc1 | x | -2 | -8 | 2 | x | x
SMILES | core dimer inh | NadD block | ABHD5 PLIN5 PPI | rCAG RNA binder | rCAG bind conf | DNA CAG counter | others
CCc1c(-c2cccc(OC)c2)ncn1CCc1ccccc1OC | x | x | x | -3 | x | x
Cc1ccc(CNC(=O)c2ccccc2NS(=O)(=O)c2ccc(Cl)nc2)cc1 | 3 | -6 | -6 | 43* | 20 | 4
N#Cc1cccc(NC(=O)CSc2sc3c(O)cc(=O)[nH]c3c2C#N)c1 | -7 | 18 | -1 | 47* | 19 | 7.3*
Cc1cccc(C)c1N1C(=O)c2ccccc2NC(=O)C1C(=O)Nc1ccc2c(c1)OCCO2 (configuration not stated) | x | x | -4 | 5 | x | x
Cc1ccc(C)c(S(=O)(=O)Nc2ccccc2C(=O)Nc2ccc(S(=O)(=O)Nc3ncccn3)cc2)c1 | 3 | 7 | 4 | 77* | 51* | 18*
O=C(CSc1nc(O)cc(=O)n1-c1ccccc1)Nc1ccc2c3c(cccc13)CC2 | 17 | 9 | 9 | 45* | 30 | 12*
C=CCN=c1scc(-c2ccco2)n1/N=C/c1ccc(O)c(O)c1O | 6 | 20 | -9 | 44* | 59* | 29*
CCOC(=O)c1cc(OC(=O)c2cccc([N+](=O)[O-])c2)n(-c2ccccc2)n1 | -1 | -2 | 7 | 35* | 2 | 1
CC1(OC(=O)C2CCCC2)C(=O)C=C2C=C(c3ccsc3)OC=C2C1=O (configuration not stated) | -2 | 24 | 3 | 52* | 37* | 20* | DNA CAG DR=i
O=C1C(Cl)=C(NS(=O)(=O)c2ccc([N+](=O)[O-])cc2)C(=O)c2ccccc21 | -8 | -5 | 21 | 38* | 24 | 5.3*
Cc1ccc(C2(C)NC(=O)N(CC(=O)Nc3ccc(S(=O)(=O)Nc4nccs4)cc3)C2=O)cc1 (configuration not stated) | 4 | 8 | -8 | 51* | 31 | 12*
OC(c1ccc(-c2ccccc2)cc1)c1ncc(-c2ccccc2Cl)[nH]1 (configuration not stated) | x | 6 | -9 | 4 | x | x
Cc1oc2cc3oc(=O)c(CC(=O)O)c(C)c3cc2c1-c1ccccc1 | 6 | 1 | 0 | 47* | 39* | 11*
CCOC1=C2CN(S(=O)(=O)c3ccc(C)cc3)[C@@H](c3cccc4ccccc34)C[C@H]2[C@H]2C(=O)N(c3ccccc3)C(=O)[C@H]2C1 | x | 11 | -2 | 5 | x | x
CCC(C)CN1C(=O)CSCC1(C)C(=O)Nc1c(C)cccc1C (configuration not stated) | x | x | -7 | 1 | x | x
O=C(CN(Cc1ccccc1Cl)S(=O)(=O)c1ccc(Cl)cc1)N/N=C/c1ccc(C(=O)O)cc1 | x | 5 | 0 | 71* | 55* | 20*
COc1cccc(NC(=O)CSc2nc3c(oc4ccccc43)c(=O)[nH]2)c1 | 11 | 4 | 0 | 54* | 45* | 15*
